Test results reported in ChEMBL document CHEMBL1125493, “HIV-1 neutralization and tumor cell proliferation inhibition in vitro by simplified analogues of pyrido[4,3,2-mn]thiazolo[5,4-b]acridine marine alkaloids” (J Med Chem, 1992).

Key:
MCF7 [1] = assay: […] breast tumor cell proliferation inhibition by the compound in vitro at a concentration of 6.0 uM.; assay type: functional, Homo sapiens
How it was run: (§1)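 Breast tumor cells treated with specified compound concentrations in RPMI-1640 in 1% agar with 5% FBS for 1 week. Viability compared with a control given distilled water in place of drug; 5-fluorouracil as standard cytotoxic drug. Reported as concentration-dependent cell survival.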

[2] = system: Human immunodeficiency virus 1; assay: Inhibitory effect (100 uM) against HIV-1 in human peripheral blood monocyte cells(PBMC) (EC50 ->28.6 ug/mL); assay type: functional
MT4 [3] = assay: Cytotoxic effect in cultured MT-4 lymphocytes at a concentration of 2 ug/mL (0.0070 uM/mL).; assay type: functional, Homo sapiens
How it was run: (§2)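 MT-4 cells at 5 × 10^4 cells/well, 1 mL total, cultured with compound diluted in RPMI 1640 with 10% FBS, 10 mM HEPES, penicillin/streptomycin and 2 mM glutamine, at 37 °C under 5% CO2. Viability was scored by trypan blue exclusion on days 4 and 7, in triplicate, as % viable cells.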

[4] = system: Human immunodeficiency virus 1; assay: Inactivation of HIV-MoltIIIB strain in MT-4 lymphocytes in vitro at a concentration of 400 ug/mL (1.4 uM/mL).; assay type: functional
How it was run: (§3)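 Compound (50 μL) was mixed with 50 μL of HIV-1 Molt IIIB or HIV-MN inoculum in RPMI 1640 for 1 h at room temperature. The mixture was added to 5 × 10^4 MT-4 cells and kept 7 days at 37 °C, 5% CO2. MTT (5.0 mg/mL) was added for 4 h, the reaction was stopped with 0.04 N HCl/2-propanol, and OD was read at 570 nm. % inactivation was calculated from OD relative to uninfected cells and untreated virus, mean of three.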

[5] = system: Human immunodeficiency virus 1; assay: Protection of MT-4 lymphocytes by the compound against HIV-1 infectivity in vitro at a concentration of 400 ug/mL (1.4 uM/mL); assay type: functional
How it was run: (§4)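 Virus (HIV-1 Molt IIIB, ~2 × 10^4 TCID50) preincubated with compound 1 h at 37 °C, 5% CO2. Then added to MT-4 cells (5 × 10^5 cells/well) and cultured at 37 °C. Trypan blue viability counts taken on days 4 and 7, triplicate at each concentration. Controls were infected and uninfected cells. Reported as % viable (surviving) MT-4 cells.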

COLO 320DM [6] = assay: COLO 320DM colon tumor cell proliferation inhibition by the compound in vitro at a concentration of 6.0 uM.; assay type: functional, Homo sapiens
How it was run: (§5)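 Tumor cells grown in RPMI-1640 in 1% agar with 5% fetal bovine serum, exposed to the specified concentrations for 1 week. Viability was assessed against a control given distilled water in place of drug. 5-Fluorouracil served as the positive cytotoxic standard. Results are reported as concentration-dependent cell survival.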

[7] = Calu3 lung tumor cell proliferation inhibition by the compound in vitro at a concentration of 6.0 uM.; assay type: functional, Homo sapiens; how it was run: as §5
MT4 [8] = assay: Cytotoxic effect in cultured MT-4 lymphocytes at a concentration of 10 ug/mL (0.0350 uM/mL).; assay type: functional, Homo sapiens; how it was run: as §2
MCF7 [9] = assay: […] breast tumor cell proliferation inhibition by the compound in vitro at a concentration of 60 uM.; assay type: functional, Homo sapiens; how it was run: as §1
COLO 320DM [10] = assay: COLO 320DM colon tumor cell proliferation inhibition by the compound in vitro at a concentration of 0.6 uM.; assay type: functional, Homo sapiens; how it was run: as §5
[11] = Calu3 lung tumor cell proliferation inhibition by the compound in vitro at a concentration of 0.6 uM.; assay type: functional, Homo sapiens; how it was run: as §5
[12] = system: Human immunodeficiency virus 1; assay: Inhibitory effect against HIV-1 induced cytopathic effects(HIV-1 neutralization) in MT-4 lymphocytes at a concentration of 100 ug/mL (0.3500 uM/mL).; assay type: functional
How it was run: (§6)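 HIV-1 Molt IIIB (~2 × 10^4 TCID50 in 100 μL) preincubated 1 h at 37 °C with a single compound dose, then added to MT-4 cells (5 × 10^5 cells/well, 1 mL). Cultured at 37 °C, 5% CO2. Viable cells counted by trypan blue exclusion on days 4 and 7. Triplicates; % viable cells. Controls: infected cells (positive), uninfected cells (negative).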

[13] = system: Human immunodeficiency virus 1; assay: Inactivation of HIV-MN strain in MT-4 lymphocytes in vitro at a concentration of 100 ug/mL (0.35 uM/mL).; assay type: functional; how it was run: as §3
MCF7 [14] = assay: […] breast tumor cell proliferation inhibition by the compound in vitro at a concentration of 0.6 uM.; assay type: functional, Homo sapiens; how it was run: as §1
[15] = system: Human immunodeficiency virus 1; assay: Inactivation of HIV-MoltIIIB strain in MT-4 lymphocytes in vitro at a concentration of 100 ug/mL (0.35 uM/mL).; assay type: functional; how it was run: as §3
[16] = system: Human immunodeficiency virus 1; assay: Inactivation of HIV-MoltIIIB strain in MT-4 lymphocytes in vitro at a concentration of 200 ug/mL (0.70 uM/mL).; assay type: functional; how it was run: as §3
[17] = system: Human immunodeficiency virus 1; assay: Inactivation of HIV-MN strain in MT-4 lymphocytes in vitro at a concentration of 400 ug/mL (1.40 uM/mL).; assay type: functional; how it was run: as §3
[18] = system: Human immunodeficiency virus 1; assay: Percent inhibition of HIV-1 binding to H-9 cells at a concentration of 100(ug/mL).; assay type: functional
How it was run: (§7)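 HIV-1 Molt IIIB (50 μL) incubated overnight with compound at 100 μg/mL, then with uninfected H-9 cells 2 h at 37 °C. Washed; stained with HIV-positive human serum (1:100) then FITC anti-human IgG (1:10), 30 min at 4 °C each. Formaldehyde-fixed (0.5%) and analysed by flow cytometry for % virus bound and % binding inhibition.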

[19] = system: Human immunodeficiency virus 1; assay: Inactivation of HIV-MN strain in MT-4 lymphocytes in vitro at a concentration of 200 ug/mL (0.70 uM/mL).; assay type: functional; how it was run: as §3
[20] = system: Human immunodeficiency virus 1; assay: Protection of MT-4 lymphocytes by the compound against HIV-1 infectivity in vitro at a concentration of 100 ug/mL (0.35 uM/mL); assay type: functional; how it was run: as §4
[21] = system: Human immunodeficiency virus 1; assay: Percent HIV-1 bound to H-9 cells at a concentration of 100(ug/mL).; assay type: functional; how it was run: as §7
COLO 320DM [22] = assay: COLO 320DM colon tumor cell proliferation inhibition by the compound in vitro at a concentration of 60 uM.; assay type: functional, Homo sapiens; how it was run: as §5
[23] = Calu3 lung tumor cell proliferation inhibition by the compound in vitro at a concentration of 60 uM.; assay type: functional, Homo sapiens; how it was run: as §5
MT4 [24] = assay: Cytotoxic effect in cultured MT-4 lymphocytes at a concentration of 100 ug/mL (0.3500 uM/mL).; assay type: functional, Homo sapiens; how it was run: as §2
[25] = system: Human immunodeficiency virus 1; assay: Protection of MT-4 lymphocytes by the compound against HIV-1 infectivity in vitro at a concentration of 200 ug/mL (0.70 uM/mL); assay type: functional; how it was run: as §4
COLO 320DM [26] = assay: COLO 320DM colon tumor cell proliferation inhibition by the compound in vitro at a concentration of 70 uM.; assay type: functional, Homo sapiens
How it was run: (§8)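 Tumor cells grown in RPMI-1640 in 1% agar with 5% fetal bovine serum, exposed to set compound concentrations for 1 week. Viability scored against a control given distilled water in place of drug. 5-fluorouracil served as reference cytotoxic drug. Reported as concentration-dependent cell survival.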

MCF7 [27] = assay: […] breast tumor cell proliferation inhibition by the compound in vitro at a concentration 7.0 of uM; assay type: functional, Homo sapiens; how it was run: as §8
COLO 320DM [28] = assay: COLO 320DM colon tumor cell proliferation inhibition by the compound in vitro at a concentration of 0.7 uM.; assay type: functional, Homo sapiens; how it was run: as §8
COLO 320DM [29] = assay: COLO 320DM colon tumor cell proliferation inhibition by the compound in vitro at a concentration of 7.0 uM.; assay type: functional, Homo sapiens; how it was run: as §8
MCF7 [30] = assay: […] breast tumor cell proliferation inhibition by the compound in vitro at a concentration 70 of uM; assay type: functional, Homo sapiens; how it was run: as §8
[31] = Calu3 lung tumor cell proliferation inhibition by the compound in vitro at a concentration of 0.7 uM.; assay type: functional, Homo sapiens; how it was run: as §8
MCF7 [32] = assay: […] breast tumor cell proliferation inhibition by the compound in vitro at a concentration of 0.7 uM.; assay type: functional, Homo sapiens; how it was run: as §8
[33] = Calu3 lung tumor cell proliferation inhibition by the compound in vitro at a concentration of 70 uM.; assay type: functional, Homo sapiens; how it was run: as §8
[34] = Calu3 lung tumor cell proliferation inhibition by the compound in vitro at a concentration of 7.0 uM.; assay type: functional, Homo sapiens; how it was run: as §8
[35] = system: Human immunodeficiency virus 1; assay: Inhibitory effect against HIV-1 induced cytopathic effects(HIV-1 neutralization) in MT-4 lymphocytes at a concentration of 100 ug/mL (0.2000 uM/mL).; assay type: functional; how it was run: as §6
MT4 [36] = assay: Cytotoxic effect in cultured MT-4 lymphocytes at a concentration of 10 ug/mL (0.0200 uM/mL).; assay type: functional, Homo sapiens; how it was run: as §2
MT4 [37] = assay: Cytotoxic effect in cultured MT-4 lymphocytes at a concentration of 100 ug/mL (0.2000 uM/mL).; assay type: functional, Homo sapiens; how it was run: as §2
MT4 [38] = assay: Cytotoxic effect in cultured MT-4 lymphocytes at a concentration of 2 ug/mL (0.0040 uM/mL).; assay type: functional, Homo sapiens; how it was run: as §2
[39] = system: Human immunodeficiency virus 1; assay: Protection of MT-4 lymphocytes by the compound against HIV-1 infectivity in vitro at a concentration of 0.008 ug/mL (0.00003 uM/mL); assay type: functional; how it was run: as §4
[40] = system: Human immunodeficiency virus 1; assay: Protection of MT-4 lymphocytes by the compound against HIV-1 infectivity in vitro at a concentration of 0.032 ug/mL ([…] uM/mL); assay type: functional; how it was run: as §4
[41] = system: Human immunodeficiency virus 1; assay: microbe, parasite or virus in culture
[42] = system: Human immunodeficiency virus 1; assay: Protection of MT-4 lymphocytes by the compound against HIV-1 infectivity in vitro at a concentration of 0.016 ug/mL (0.00006 uM/mL); assay type: functional; how it was run: as §4

Work on `O=C([O-])CSc1ccc2nc3ccccc3c(O)c2c1.[Na+]` yielded a Viability (MCF7 [1]) of 19%, an Inhibition [2] of 31% and a Viability (MT4 [3]) of 96.7%. It also gave an Inactivation [4] of 74.3%, a Survival [5] of 84.2% and a Viability (COLO 320DM [6]) of 41%. It also gave a Viability [7] of 48%, a Viability (MT4 [8]) of 93.3% and a Viability (MCF7 [9]) of 0%. It also gave a Viability (COLO 320DM [10]) of 110%, a Viability [11] of 113% and a Viability [12] of 70.9%. It also gave an Inactivation [13] of 13.1%, a Viability (MCF7 [14]) of 85% and an Inactivation [15] of 21%. For the same molecule, the Inactivation [16] was 100%, the Inactivation [17] was 25% and the Inhibition [18] was 32.7%. It also gave an Inactivation [19] of 40.5%, a Survival [20] of 72.7% and a Bound [21] of 22.4%. For the same molecule, the Viability (COLO 320DM [22]) was 0%, the Viability [23] was 0% and the Viability (MT4 [24]) was 92.6%. It also gave a Survival [25] of 81.4%.

Molecule `O=c1[nH]cc(F)c(=O)[nH]1` [FLUOROURACIL] has a Viability (COLO 320DM [26]) of 2%, a Viability (MCF7 [27]) of 10% and a Viability (COLO 320DM [28]) of 79%. For the same molecule, the Viability (COLO 320DM [29]) was 5%, the Viability (MCF7 [30]) was 5% and the Viability [31] was 80%. It also gave a Viability (MCF7 [32]) of 29%, a Viability [33] of 17% and a Viability [34] of 32%.

In the case of `CCN(CC)CCCC(C)Nc1c2ccc(Cl)cc2nc2ccc(OC)cc12.Cl.Cl` (configuration not stated) [QUINACRINE DIHYDROCHLORIDE], the Viability [35] is reported as 0%, the Viability (MT4 [36]) is reported as 88.2% and the Viability (MT4 [37]) is reported as 82.1%. For the same molecule, the Viability (MT4 [38]) was 93.6%.

For `Cc1cn([C@H]2C[C@H](N=[N+]=[N-])[C@@H](CO)O2)c(=O)[nH]c1=O` [ZIDOVUDINE], the Survival [39] was 74.3%, the Survival [40] was 78.3% and the EC50 [41] was 4 nM. For the same molecule, the Survival [42] was 79.4%.
